Bioassay records from PubChem BioAssay.
PAFAH1B2 FP inh: PAFAH1B2 enzyme inhibitors, primary screen, biochemical, fluorescence polarization, human; recombinant PAFAH1B2, FP-rhodamine activity probe; actives 1.2% (n = 340,000); AID 492953, 2010; inhibition, % at 3.39 µM;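 active means inhibition above the mean of all tested compounds plus 3 SD, cut at about 24% in these data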;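 further: 0% = enzyme with DMSO and 100% = wells lacking PAFAH1B2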
PAFAH2 FP inh: PAFAH2 enzyme inhibitors, primary screen, biochemical, fluorescence polarization, human; recombinant PAFAH2, FP-rhodamine activity probe; inhibition, % at 3.39 µM; actives 0.99% (n = 340,000); AID 492956, 2010;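 active means inhibition above the mean over all tested compounds plus 3 SD, cut at about 30% in these data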;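 further: inhibitors block probe labeling of enzyme so polarization drops; 0% = enzyme with DMSO and 100% = wells lacking PAFAH2 protein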
pPAFAH inh: pPAFAH enzyme inhibitors, primary screen, biochemical, fluorescence polarization, human; Platelet-activating factor acetylhydrolase (Homo sapiens), Q13093; recombinant pPAFAH, FP-rhodamine probe fluorescence polarization; inhibition, % at 3.39 µM; actives 1.5% (n = 330,000); AID 463082, 2010;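 active means inhibition above the mean inhibition across the screen plus 3 SD, cut at about 25% in these data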;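 further: inhibitors block binding of the rhodamine activity-based probe so polarization drops; 0% = enzyme with DMSO and 100% = wells lacking pPAFAH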
Target sequence (Q13093 whole entry, looked up): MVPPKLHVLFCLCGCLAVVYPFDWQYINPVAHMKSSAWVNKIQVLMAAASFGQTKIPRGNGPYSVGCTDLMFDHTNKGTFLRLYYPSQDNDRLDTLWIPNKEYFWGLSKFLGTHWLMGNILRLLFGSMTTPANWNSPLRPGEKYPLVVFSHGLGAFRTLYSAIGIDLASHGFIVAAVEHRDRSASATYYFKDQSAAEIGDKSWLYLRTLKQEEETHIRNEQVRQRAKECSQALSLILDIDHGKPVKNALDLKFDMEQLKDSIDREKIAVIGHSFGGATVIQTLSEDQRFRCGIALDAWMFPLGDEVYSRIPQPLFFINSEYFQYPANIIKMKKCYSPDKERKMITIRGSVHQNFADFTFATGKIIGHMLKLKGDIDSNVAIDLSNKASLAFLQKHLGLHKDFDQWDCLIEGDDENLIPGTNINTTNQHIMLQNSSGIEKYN
ARFGAP1 inhibitor: inhibitors of rat ARFGAP1 GAP activity, primary screen, biochemical, fluorescence polarization, GDP tracer | Arfgap1-stimulated ARF1 GTP hydrolysis, GDP FP detection | actives 0.26% (n = 360,000) | ADP-ribosylation factor GTPase-activating protein 1 (Rattus norvegicus), Q62848 | inhibition, % at 16.5 µM;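 active means inhibition above a per-plate limit, mean inhibition of low control wells plus 3 SD, cut at about 25% in these data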;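 further: 0% = DMSO wells with enzyme and 100% = wells lacking Arfgap1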
Target sequence (Q62848 1-136 limits assumed): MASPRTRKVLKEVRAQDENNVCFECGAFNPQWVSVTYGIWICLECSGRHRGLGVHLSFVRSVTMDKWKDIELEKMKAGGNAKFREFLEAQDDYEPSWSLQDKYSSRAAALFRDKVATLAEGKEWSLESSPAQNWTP
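Assay system: purified rat His6-Arfgap1 residues 1-136 (GAP domain); Reagent: human Δ17 ARF1 bound to GTP; Dosing: 16.5 µM single point, 1.26% DMSO; Times: GTP hydrolysis reaction 2 h at 25 °C; Signal: FP, GDP Alexa 633 tracer displaced from anti-GDP antibody, 620/688 nm; Measure: % inhibition from polarization.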
PAFAH1B3 FP inh: PAFAH1B3 enzyme inhibitors, primary screen, biochemical, fluorescence polarization, human; Platelet-activating factor acetylhydrolase IB subunit alpha1 (Homo sapiens), Q15102; recombinant PAFAH1B3, FP-rhodamine probe; inhibition, % at 3.39 µM; actives 0.28% (n = 340,000); AID 492972, 2010;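 active means inhibition above the screen-wide average of all tested compounds plus 3 SD, cut at about 25% in these data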;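 further: 0% = enzyme with DMSO only and 100% = wells lacking PAFAH1B3 protein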
ASAP1 GAP inh: inhibitors of human ASAP1 ArfGAP activity, primary screen, biochemical, fluorescence polarization; ASAP1-stimulated ARF1 GTP hydrolysis, GDP FP detection; actives 0.19% (n = 360,000); inhibition, % at 16.5 µM; AID 624377, 2012; in the data active means inhibition above about 25%;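 further: 0% = vehicle with enzyme and substrate and 100% = no enzyme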
* hit, by the source's call; . = no result given. In the library only some 2.8% were active in any assay of this set; here they are far more common.

SMILES	PAFAH1B2 FP inh	PAFAH2 FP inh	pPAFAH inh	ARFGAP1 inhibitor	PAFAH1B3 FP inh	ASAP1 GAP inh
Cc1ccc(N(CC(N)=O)C2SC(=O)N(Cc3ccccc3)C2=O)cc1 (stereo unspecified)	26*	6	1	-6	12	6
O=C1NN(c2ccccc2)C(=O)/C1=C\c1cccc(OC(=O)c2cccs2)c1	19	27	14	-3	7	-6
CC1CCN(S(=O)(=O)c2ccc(NC(=O)c3cccs3)cc2)CC1	21	-15	-3	12	-2	4
COc1ccc(CCNC2=C(Cl)C(=O)N(CCc3ccccc3)C2=O)cc1OC	1	3	5	9	3	18
CC(C)(C)NC(=O)C1CCN(S(=O)(=O)c2ccc(Br)cc2)CC1	29*	-2	1	3	10	-14
Cc1ccccc1-n1cc(-c2ccc(Br)cc2)nc1SCC(N)=O	.	.	10	-6	.	-2
Cc1ccc(S(=O)(=O)N2CCN(C(=O)c3cc4c(s3)CCCC4)CC2)cc1	2	5	2	9	8	-2
O=c1cc(CN2CCN(c3ccccc3F)CC2)c2ccccc2o1	.	.	.	9	.	5
CC(=O)N1N=C(N)SC1c1ccc(Cl)c(Cl)c1 (stereo unspecified)	.	.	.	-6	.	-2
COCc1ccc(-c2c(-c3ccsc3)sc3ccccc23)cc1	-1	3	25*	5	12	-7
COc1ccc(Nc2nc(N)c(C(=O)c3ccc(F)cc3)s2)cc1	8	3	31*	-6	8	4
N=C1CCCC1C(=S)SCCC(N)=O (stereo unspecified)	.	.	.	4	.	7
Clc1ccc2c(c1)c1cc(Cl)ccc1n2CN1CCOCC1	-1	-5	27*	12	6	10
CC(C)(C)c1ccc(OCc2ccc(C(=O)N3CCOCC3)o2)cc1	-1	-1	4	8	4	-8
C=CCSc1nc(=O)n2ccc(C)cc2n1	-3	15	27*	1	3	9
COc1ccc(Br)cc1/C=N/Nc1cccc(C(=O)O)c1	-2	2	7	2	1	4
COc1cc(C=O)ccc1OCCOCCOc1cc(C)ccc1Cl	-1	-7	3	4	-1	-13
N#CCCN(C(=O)COC(=O)Cc1ccc(Br)cc1)c1ccccc1	27*	2	15	12	12	-3
CC1(C)C(=O)N(c2ccccc2)C1c1ccccc1O (stereo unspecified)	52*	-8	-1	4	1	4
CC1(C)CC=CC(COC(=O)c2ccccc2C(=O)O)C1 (stereo unspecified)	29*	23	.	-14	7	15
O=C1C=C(N2CCOCC2)c2ccccc2C1=O	21	47*	9	1	77*	5
N#Cc1ccc(NC(=O)COC(=O)CCNS(=O)(=O)c2ccccc2)cc1	5	1	29*	-8	2	-14
Cc1ccc(S(=O)(=O)N2CCN(C(C)C(=O)NCC(C)c3ccccc3)CC2)cc1 (stereo unspecified)	29*	-3	-4	-1	1	8
CCCN1CCC(C)(C(=O)Nc2ccccc2Oc2ccccc2)C1 (stereo unspecified)	.	.	.	6	.	3
O=c1[nH]c(SCCOc2cccc3ccccc23)nc2ccccc12	2	-1	3	-4	3	-4
SMILES	PAFAH1B2 FP inh	PAFAH2 FP inh	pPAFAH inh	ARFGAP1 inhibitor	PAFAH1B3 FP inh	ASAP1 GAP inh
CCCNC(=O)c1cccc(S(=O)(=O)N2CC3(C)CC2CC(C)(C)C3)c1 (stereo unspecified)	26*	1	-1	5	0	0
NC(=O)CSc1ccc(Br)cc1	50*	-6	1	15	3	-2
CCC(=O)N1CCN(c2ccc(NC(=S)NC(=O)c3cc4ccccc4o3)cc2)CC1	6	-1	.	-4	9	-8
CCCOc1ccc(C(=O)Nc2ccc(S(=O)(=O)Nc3onc(C)c3C)cc2)cc1	7	-3	30*	3	18	-4
O=S(=O)(Nc1ccccc1-c1ccccc1)c1ccccc1	26*	6	.	-1	7	13
CC1CCN(S(=O)(=O)c2ccc(NC(=O)[C@@H]3CCCN3C(=O)c3cccs3)cc2)CC1	37*	1	25*	-2	-6	4
O=S(=O)(Nc1ncnc2sc3c(c12)CCC3)c1cc(F)ccc1F	3	0	30*	-11	6	3
CCN(c1ccccc1)S(=O)(=O)c1ccc(OC)c(NS(=O)(=O)c2cccs2)c1	30*	4	10	-2	0	-5
Cn1c(=O)c(C(=O)NNC(=O)c2ccc(Br)cc2)c(O)c2ccccc21	-1	-7	3	-5	-4	12
COc1ccc(Br)cc1CNC(=O)C1CCCN(S(=O)(=O)N2CC(C)CC(C)C2)C1 (stereo unspecified)	6	-3	2	-3	9	11
Cc1cc([N+](=O)[O-])c2c(c1C)C1C=CCC1C(c1ccccn1)N2 (stereo unspecified)	.	.	28*	.	.	.
COc1ccc(Cl)cc1NC(=O)CN1CCc2ccccc2C1	4	-5	6	10	1	-1
O=C(COC(=O)CC1CC2CCC1C2)Nc1ccccc1Cl (stereo unspecified)	0	45*	28*	-4	6	-2
CC(=O)c1ccccc1NC(=O)COC(=O)c1cc(C)oc1C	4	14	-2	13	4	-14
S=C1NCCOCCNC(=S)NCCOCCOCCN1	-3	6	26*	12	0	17
S=C(Nc1ccc(Oc2ccccc2)cc1)N1CCOCC1	93*	127*	7	0	115*	6
Cc1cc(-c2cc(NC(=O)Cc3c[nH]c4ccccc34)ccc2Nc2cccnc2)ccc1F	.	.	.	8	.	3
COc1ccc(COC(=O)N/N=C/c2cccs2)cc1	4	2	5	7	5	5
COC(=O)C1(C(=O)OC)C[C@H](/C=C/c2ccccc2)N(Cc2ccccc2OC)[C@@H]1c1cccc(Br)c1	.	.	.	14	.	-4
Cc1cc(SCC#N)n2nc(C)c(-c3ccccc3)c2n1	-1	9	32*	0	3	11
